Data from ChEMBL document CHEMBL4396879, “Conjugation of Short Peptides to Dibenzodiazepinone-Type Muscarinic Acetylcholine Receptor Ligands Determines M2R Selectivity” (J Med Chem, 2019).
Each block holds one molecule with its values, some of them ahead of it.

Columns and labels:
[1] = target: T1, Muscarinic acetylcholine receptor M1 (Homo sapiens, UniProt P11229); assay: Binding affinity to muscarinic M1 receptor (unknown origin) expressed in CHO cells; type: cell-based
T1 sequence (P11229 whole entry): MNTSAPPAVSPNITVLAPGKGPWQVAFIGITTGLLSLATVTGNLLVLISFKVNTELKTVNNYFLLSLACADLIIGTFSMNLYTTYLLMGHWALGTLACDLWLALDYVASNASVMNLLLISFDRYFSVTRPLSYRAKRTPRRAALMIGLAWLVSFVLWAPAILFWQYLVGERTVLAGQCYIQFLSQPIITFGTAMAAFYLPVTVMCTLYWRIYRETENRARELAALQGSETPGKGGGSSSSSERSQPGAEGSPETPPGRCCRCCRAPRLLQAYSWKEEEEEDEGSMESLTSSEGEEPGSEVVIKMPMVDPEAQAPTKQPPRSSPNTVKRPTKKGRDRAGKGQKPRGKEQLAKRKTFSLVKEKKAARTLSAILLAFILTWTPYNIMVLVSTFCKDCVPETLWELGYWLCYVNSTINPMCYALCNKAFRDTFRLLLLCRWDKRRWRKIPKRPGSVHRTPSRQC
Procedure, shortened: (§1)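 [3H]NMS competition binding on intact CHO-hMxR cells in L15 medium with 1% BSA, 3 h at 22 ± 1 °C with gentle shaking. [3H]NMS was 0.2 nM (M1, M2, M3), 0.1 nM (M4) or 0.3 nM (M5). […] Cells were lysed in urea/acetic acid/Triton and counted by liquid scintillation. Ki from Cheng-Prusoff. Triplicates, ≥3 experiments.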

[2] = target: T2, Muscarinic acetylcholine receptor M3 (Homo sapiens, UniProt P20309); assay: Binding affinity to muscarinic M3 receptor (unknown origin) expressed in CHO cells; type: cell-based; procedure, shortened: as §1
T2 sequence (P20309 whole entry): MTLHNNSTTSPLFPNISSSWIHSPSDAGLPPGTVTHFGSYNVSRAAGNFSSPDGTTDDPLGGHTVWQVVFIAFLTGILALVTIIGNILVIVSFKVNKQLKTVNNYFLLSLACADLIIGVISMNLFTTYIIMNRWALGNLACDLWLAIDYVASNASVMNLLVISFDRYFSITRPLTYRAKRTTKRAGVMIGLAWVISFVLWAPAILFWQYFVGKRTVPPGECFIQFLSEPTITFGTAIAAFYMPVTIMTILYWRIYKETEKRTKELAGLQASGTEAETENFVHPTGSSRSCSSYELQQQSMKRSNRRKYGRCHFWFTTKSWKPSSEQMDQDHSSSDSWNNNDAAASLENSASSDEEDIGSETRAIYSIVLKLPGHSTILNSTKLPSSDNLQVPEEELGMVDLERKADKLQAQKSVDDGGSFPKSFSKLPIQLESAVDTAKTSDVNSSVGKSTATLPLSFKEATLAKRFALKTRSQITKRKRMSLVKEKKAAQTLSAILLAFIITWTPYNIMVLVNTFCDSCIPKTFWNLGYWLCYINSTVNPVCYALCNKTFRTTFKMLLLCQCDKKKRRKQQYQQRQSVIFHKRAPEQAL

[3] = target: T3, Muscarinic acetylcholine receptor M4 (Homo sapiens, UniProt P08173); assay: Binding affinity to muscarinic M4 receptor (unknown origin) expressed in CHO cells; type: cell-based; procedure, shortened: as §1
T3 sequence (P08173 whole entry): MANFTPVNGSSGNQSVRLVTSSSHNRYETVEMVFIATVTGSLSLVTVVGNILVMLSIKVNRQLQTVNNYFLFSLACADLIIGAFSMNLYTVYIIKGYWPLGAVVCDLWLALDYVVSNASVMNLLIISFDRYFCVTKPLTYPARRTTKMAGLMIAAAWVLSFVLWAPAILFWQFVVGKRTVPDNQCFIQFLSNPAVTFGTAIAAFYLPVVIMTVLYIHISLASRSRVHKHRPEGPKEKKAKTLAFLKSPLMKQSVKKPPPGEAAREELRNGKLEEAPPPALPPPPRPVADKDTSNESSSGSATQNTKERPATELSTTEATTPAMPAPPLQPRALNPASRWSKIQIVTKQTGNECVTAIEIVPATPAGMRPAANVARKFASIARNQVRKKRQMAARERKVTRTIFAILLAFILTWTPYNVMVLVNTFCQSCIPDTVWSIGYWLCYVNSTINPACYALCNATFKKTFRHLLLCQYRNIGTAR

[4] = target: T4, Muscarinic acetylcholine receptor M5 (Homo sapiens, UniProt P08912); assay: Binding affinity to muscarinic M5 receptor (unknown origin) expressed in CHO cells; type: cell-based; procedure, shortened: as §1
T4 sequence (P08912 whole entry): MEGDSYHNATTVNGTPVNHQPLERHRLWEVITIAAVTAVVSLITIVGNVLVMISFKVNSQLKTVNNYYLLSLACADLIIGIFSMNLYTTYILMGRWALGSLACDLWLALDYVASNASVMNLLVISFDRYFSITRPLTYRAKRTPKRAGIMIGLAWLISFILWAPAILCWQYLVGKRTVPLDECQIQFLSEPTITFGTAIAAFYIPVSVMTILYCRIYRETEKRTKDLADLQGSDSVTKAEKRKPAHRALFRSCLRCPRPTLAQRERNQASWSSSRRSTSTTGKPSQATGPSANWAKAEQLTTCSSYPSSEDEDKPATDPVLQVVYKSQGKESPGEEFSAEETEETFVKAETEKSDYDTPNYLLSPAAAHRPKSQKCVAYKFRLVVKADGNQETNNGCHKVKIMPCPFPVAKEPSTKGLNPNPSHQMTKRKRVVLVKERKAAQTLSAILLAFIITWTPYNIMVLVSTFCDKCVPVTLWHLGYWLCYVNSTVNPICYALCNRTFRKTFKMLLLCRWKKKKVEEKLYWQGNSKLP

[5] = target: T5, Muscarinic acetylcholine receptor M2 (Homo sapiens) (UniProt P08172); assay: Antagonist activity at human muscarinic M2 receptor expressed in HEK293 cells co-expressing HA-Galphaq/i5 assessed as inhibition of carbachol-induced IP1 accumulation pre-incubated for 30 mins followed by carbachol addition and measured after 1 hr by HTRF assay; type: functional, cell-based
T5 sequence (whole entry): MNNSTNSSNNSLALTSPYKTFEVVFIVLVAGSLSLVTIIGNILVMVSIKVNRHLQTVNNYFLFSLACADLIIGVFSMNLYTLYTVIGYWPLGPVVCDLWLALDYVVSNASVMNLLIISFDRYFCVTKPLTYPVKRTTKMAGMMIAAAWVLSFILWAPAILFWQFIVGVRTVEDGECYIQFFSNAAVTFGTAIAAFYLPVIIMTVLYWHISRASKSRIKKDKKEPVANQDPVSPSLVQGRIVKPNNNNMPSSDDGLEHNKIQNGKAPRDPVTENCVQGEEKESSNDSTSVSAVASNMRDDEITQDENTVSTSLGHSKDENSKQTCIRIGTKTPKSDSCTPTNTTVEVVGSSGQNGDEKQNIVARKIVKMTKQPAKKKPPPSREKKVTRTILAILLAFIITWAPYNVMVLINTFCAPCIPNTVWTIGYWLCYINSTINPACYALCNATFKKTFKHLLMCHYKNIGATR
Procedure, shortened: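 HEK-293 cells transiently cotransfected (receptor plus HA-tagged Gαqi5), detached after 1 day and seeded at 10,000 cells/well for 24 h at 37 °C. Duplicates.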

[6] = target: Muscarinic acetylcholine receptors; M2 & M3 (Homo sapiens) (UniProt P20309+P08172); assay: Selectivity ratio of Ki for human muscarinic M3 receptor expressed in stable CHO-K1 cells to Ki for human muscarinic M2 receptor expressed in stable CHO-K1 cells; type: cell-based
Muscarinic acetylcholine receptors; M2 & M3 (Homo sapiens), sequence (P20309 whole entry, looked up, one chain of several): as the sequence (P20309 whole entry) above

[7] = target: Muscarinic acetylcholine receptor M2 and M5 (Homo sapiens) (UniProt P08172+P08912); assay: Selectivity ratio of Ki for human muscarinic M5 receptor expressed in stable CHO-K1 cells to Ki for human muscarinic M2 receptor expressed in stable CHO-K1 cells; type: cell-based
[8] = target: T1, Muscarinic acetylcholine receptor M1; assay: Displacement of [3H]-NMS from human muscarinic M1 receptor expressed in CHO-K1 cells by scintillation counting method; type: cell-based; procedure, shortened: as §1
[9] = target: T6, Muscarinic acetylcholine receptor M2 (Homo sapiens, UniProt P08172); assay: Displacement of [3H]-NMS from human muscarinic M2 receptor expressed in CHO-K1 cells by scintillation counting method; type: cell-based; procedure, shortened: as §1
T6 sequence (P08172 whole entry): T5 sequence (whole entry)

[10] = target: T2, Muscarinic acetylcholine receptor M3; assay: Displacement of [3H]-NMS from human muscarinic M3 receptor expressed in CHO-K1 cells by scintillation counting method; type: cell-based; procedure, shortened: as §1
[11] = target: T3, Muscarinic acetylcholine receptor M4; assay: Displacement of [3H]-NMS from human muscarinic M4 receptor expressed in CHO-K1 cells by scintillation counting method; type: cell-based; procedure, shortened: as §1
[12] = target: T4, Muscarinic acetylcholine receptor M5; assay: Displacement of [3H]-NMS from human muscarinic M5 receptor expressed in CHO-K1 cells by scintillation counting method; type: cell-based; procedure, shortened: as §1

Ki [1]: 50.1 nM | Ki [2]: 100 nM | Ki [3]: 7.94 nM | Ki [4]: 1260 nM
Compound: CCN(CC)CCCCC1CCN(CC(=O)N2c3ccccc3C(=O)Nc3cccnc32)CC1

Compound: CN1[C@@H]2CC[C@H]1C[C@@H](OC(=O)C(CO)c1ccccc1)C2 (some centres undefined)
inhibition [5]: Dose-dependent effect

Ratio Ki [6]: 26 | Ratio Ki [7]: 48 | Ki [8]: 1070 nM | Ki [9]: 30.2 nM | Ki [10]: 776 nM | Ki [11]: 174 nM | Ki [12]: 1450 nM
Compound: CCCC(C)(C)C(=O)N(CC)CCCC1CCN(CC(=O)N2c3ccc(Cl)cc3C(=O)Nc3cccnc32)CC1

Ratio Ki [6]: 11 | Ratio Ki [7]: 89
Compound: CCCN(CCC)CC1CCCCN1CCNC(=O)N1c2ccccc2C(=O)Nc2cccnc21 (centres undefined)
